Published values from different studies.
Compare with care: the assays were run in different laboratories.

CCOC(=O)C1=C(N)N(c2ccc(C(=O)OCC)cc2)C(O)=C(C#N)C12C(=O)Nc1ccccc12 (centres unmarked)
viability (HepG2; cell growth or viability, MTT; 100 µM, 24 h): 7.8%

Cc1c(C(=O)O)sc2[nH]c(=O)n(O)c(=O)c12
inhibition (Human betaherpesvirus 5; viral replication, inhibitor; 10 µM, 7 days): 11%

Nc1nc(O)c2ncn(COC(CO)CO)c2n1
EC50 (Human betaherpesvirus 5; viral replication, inhibitor; HFF): 1600 nM

CCCCCCC#Cc1cncc(-c2nnc(SCc3ccc(Cl)cc3)n2C2CC2)c1
IC90 (Mycobacterium tuberculosis; microbial growth; ERDMAN): 7500 nM

O=c1[nH]c2scc(-c3ccccc3)c2c(=O)n1O
inhibition (Human betaherpesvirus 5; viral replication, inhibitor; 10 µM, 7 days): -3.4%

COc1ccc2c3c1O[C@H]1C(=O)CC[C@@]4(O)[C@@H](C2)N(C)CC[C@]314
ED50 (thermal pain; rat; intraperitoneal): 2.67 mg/kg

O=c1[nH]c2sc(-c3ccc(F)cc3)cc2c(=O)n1O
inhibition (Human betaherpesvirus 5; viral replication, inhibitor; 10 µM, 7 days): -12%

NNC(=O)c1ccncc1
IC90 (Mycobacterium tuberculosis; microbial growth; ERDMAN): > 1000 nM

Cc1csc2c(=O)n(O)c(=O)[nH]c12
inhibition (Human betaherpesvirus 5; viral replication, inhibitor; 10 µM, 7 days): 33%

Nc1ncnc2c([C@@H]3N[C@H](CO)[C@@H](O)[C@H]3O)c[nH]c12
inhibition (human respiratory syncytial virus; viral replication, inhibitor; MA104; 28.4 µM): 102%

CCCCCCC#Cc1cncc(-c2nnc(Sc3ccc([N+](=O)[O-])cc3[N+](=O)[O-])n2C)c1
IC90 (Mycobacterium tuberculosis; microbial growth; ERDMAN): 1200 nM

N.N.[Cl][Pt][Cl]
IC50 (CCD-18Co; cell growth or viability, MTS; 72 h): 64000 nM

CCCCCCC#Cc1cncc(-c2nnc(SCc3cc([N+](=O)[O-])cc([N+](=O)[O-])c3)n2C)c1
IC50 (Mycobacterium tuberculosis; microbial growth): 61 nM

O=C(NCc1ccc(Cl)c(Cl)c1)c1nc(Cl)c2cccnc2c1O
EC50 (Human betaherpesvirus 5; viral replication, inhibitor; HFF): 9700 nM
